Results gathered from unrelated publications.
Compare with care: the assays were run in different laboratories.
Target: D(3) dopamine receptor (DRD3, Homo sapiens, UniProt P35462)
Method: radioligand

observed	notes	Ki [nM]	SMILES
ligand displacement	cell membranes	274	CC1Cc2ccccc2N1C(=O)NCCCCN(C)[C@H]1CNc2ccccc2C1 (stereo partly drawn)
ligand displacement	–	> 10000	Oc1cccc(CCC2=NCCN2CCc2ccccc2)c1
ligand displacement	cell membranes	300	C[C@@H]1Cc2ccccc2N1C(=O)NCCCCN(C)[C@@H]1Cc2cccc3[nH]c(=O)n(c23)C1
ligand displacement	–	1	O=C1c2ccccc2CCN1CCCCN1CCN(c2cccc(Cl)c2Cl)CC1
cell-free assay	–	3090	CCCCN1CCC(COC(=O)c2ccc(N)c(OCF)c2)CC1
cell-free assay	–	0.4	COc1ccccc1N1CCN(CCCCNC(=O)c2cc3cc(OCCF)ccc3[nH]2)CC1
cell-free assay	–	> 10000	CCN(CC)c1ccc(C2Nc3ccc(C(=O)c4ccccc4)cc3NC3=C2C(=O)CC(C)(C)C3)cc1 (stereo not drawn)
ligand displacement	–	> 10000	COc1ccc(CCC2=NCCN2CCc2ccccc2)cc1
ligand displacement	–	208	COc1ccc2c(c1)C(=O)N(CCN1CCN(c3ccccc3OC)CC1)C2
cell-free assay	–	1910	CCOc1c(O)cc(Br)c2c1CN1CCc3cc(OCC(F)F)c(O)cc3[C@@H]1C2
ligand displacement	cell membranes	54.6	CN(C[C@@H]1C[C@H]1CCNC(=O)c1cc2ccccc2[nH]1)[C@@H]1Cc2cccc3[nH]c(=O)n(c23)C1
ligand displacement	–	832	Oc1ccc(CCC2=NCCN2CCc2ccccc2)cc1
